According to ChEMBL document CHEMBL4680072, “Synthesis and evaluation of a radioiodinated 4,6-diaryl-3-cyano-2-pyridinone derivative as a survivin targeting SPECT probe for tumor imaging” (Bioorg Med Chem Lett, 2016):

Assays:
[1] = Biodistribution in intestine of BALB/c nu/nu mouse xenografted with human MDA-MB-231 cells at 7.4 kBq, iv using [125I] labeled compound measured after 60 mins by gamma counter method; assay type: ADME, organism-based; conditions: in vivo, 1 h
Method in brief: (§1)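 Radioactivity in each excised tissue is expressed as percent injected dose per gram (% ID/g). Each value is the mean (SD) of three tumor-bearing mice per time point (n = 3).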

[2] = Biodistribution in intestine of BALB/c nu/nu mouse xenografted with human MDA-MB-231 cells at 7.4 kBq, iv using [125I] labeled compound measured after 30 mins by gamma counter method; assay type: ADME, organism-based; conditions: in vivo, 0.5 h; method in brief: as §1
[3] = Biodistribution in heart of BALB/c nu/nu mouse xenografted with human MDA-MB-231 cells at 7.4 kBq, iv using [125I] labeled compound measured after 30 mins by gamma counter method; assay type: ADME, organism-based; conditions: in vivo, 0.5 h; method in brief: as §1
[4] = Biodistribution in spleen of BALB/c nu/nu mouse xenografted with human MDA-MB-231 cells at 7.4 kBq, iv using [125I] labeled compound measured after 60 mins by gamma counter method; assay type: ADME, organism-based; conditions: in vivo, 1 h; method in brief: as §1
[5] = Biodistribution in liver of BALB/c nu/nu mouse xenografted with human MDA-MB-231 cells at 7.4 kBq, iv using [125I] labeled compound measured after 30 mins by gamma counter method; assay type: ADME, organism-based; conditions: in vivo, 0.5 h; method in brief: as §1
[6] = Biodistribution in stomach of BALB/c nu/nu mouse xenografted with human MDA-MB-231 cells at 7.4 kBq, iv using [125I] labeled compound measured after 60 mins by gamma counter method; assay type: ADME, organism-based; conditions: in vivo, 1 h; method in brief: as §1
[7] = Biodistribution in kidney of BALB/c nu/nu mouse xenografted with human MDA-MB-231 cells at 7.4 kBq, iv using [125I] labeled compound measured after 60 mins by gamma counter method; assay type: ADME, organism-based; conditions: in vivo, 1 h; method in brief: as §1
[8] = Biodistribution in heart of BALB/c nu/nu mouse xenografted with human MDA-MB-231 cells at 7.4 kBq, iv using [125I] labeled compound measured after 180 mins by gamma counter method; assay type: ADME, organism-based; conditions: in vivo, 3 h; method in brief: as §1
[9] = Biodistribution in tumor of BALB/c nu/nu mouse xenografted with human MDA-MB-231 cells at 7.4 kBq, iv using [125I] labeled compound measured after 30 mins by gamma counter method; assay type: ADME, organism-based, Neoplasm; conditions: in vivo, 0.5 h; method in brief: as §1
[10] = Biodistribution in brain of BALB/c nu/nu mouse xenografted with human MDA-MB-231 cells at 7.4 kBq, iv using [125I] labeled compound measured after 60 mins by gamma counter method; assay type: ADME, organism-based; conditions: in vivo, 1 h; method in brief: as §1
[11] = Biodistribution in spleen of BALB/c nu/nu mouse xenografted with human MDA-MB-231 cells at 7.4 kBq, iv using [125I] labeled compound measured after 30 mins by gamma counter method; assay type: ADME, organism-based; conditions: in vivo, 0.5 h; method in brief: as §1
[12] = Biodistribution in muscle of BALB/c nu/nu mouse xenografted with human MDA-MB-231 cells at 7.4 kBq, iv using [125I] labeled compound measured after 30 mins by gamma counter method; assay type: ADME, organism-based, Muscle tissue; conditions: in vivo, 0.5 h; method in brief: as §1
[13] = Biodistribution in lung of BALB/c nu/nu mouse xenografted with human MDA-MB-231 cells at 7.4 kBq, iv using [125I] labeled compound measured after 30 mins by gamma counter method; assay type: ADME, organism-based; conditions: in vivo, 0.5 h; method in brief: as §1
[14] = Biodistribution in spleen of BALB/c nu/nu mouse xenografted with human MDA-MB-231 cells at 7.4 kBq, iv using [125I] labeled compound measured after 180 mins by gamma counter method; assay type: ADME, organism-based; conditions: in vivo, 3 h; method in brief: as §1
[15] = Biodistribution in tumor of BALB/c nu/nu mouse xenografted with human MDA-MB-231 cells at 7.4 kBq, iv using [125I] labeled compound measured after 180 mins by gamma counter method; assay type: ADME, organism-based, Neoplasm; conditions: in vivo, 3 h; method in brief: as §1
[16] = Biodistribution in blood of BALB/c nu/nu mouse xenografted with human MDA-MB-231 cells at 7.4 kBq, iv using [125I] labeled compound measured after 30 mins by gamma counter method; assay type: ADME, organism-based; conditions: in vivo, 0.5 h; method in brief: as §1
[17] = Biodistribution in lung of BALB/c nu/nu mouse xenografted with human MDA-MB-231 cells at 7.4 kBq, iv using [125I] labeled compound measured after 180 mins by gamma counter method; assay type: ADME, organism-based; conditions: in vivo, 3 h; method in brief: as §1
[18] = Biodistribution in heart of BALB/c nu/nu mouse xenografted with human MDA-MB-231 cells at 7.4 kBq, iv using [125I] labeled compound measured after 60 mins by gamma counter method; assay type: ADME, organism-based; conditions: in vivo, 1 h; method in brief: as §1
[19] = Biodistribution in pancreas of BALB/c nu/nu mouse xenografted with human MDA-MB-231 cells at 7.4 kBq, iv using [125I] labeled compound measured after 180 mins by gamma counter method; assay type: ADME, organism-based; conditions: in vivo, 3 h; method in brief: as §1
[20] = Biodistribution in liver of BALB/c nu/nu mouse xenografted with human MDA-MB-231 cells at 7.4 kBq, iv using [125I] labeled compound measured after 60 mins by gamma counter method; assay type: ADME, organism-based; conditions: in vivo, 1 h; method in brief: as §1
[21] = Biodistribution in blood of BALB/c nu/nu mouse xenografted with human MDA-MB-231 cells at 7.4 kBq, iv using [125I] labeled compound measured after 180 mins by gamma counter method; assay type: ADME, organism-based; conditions: in vivo, 3 h; method in brief: as §1
[22] = Biodistribution in lung of BALB/c nu/nu mouse xenografted with human MDA-MB-231 cells at 7.4 kBq, iv using [125I] labeled compound measured after 60 mins by gamma counter method; assay type: ADME, organism-based; conditions: in vivo, 1 h; method in brief: as §1
[23] = Biodistribution in kidney of BALB/c nu/nu mouse xenografted with human MDA-MB-231 cells at 7.4 kBq, iv using [125I] labeled compound measured after 30 mins by gamma counter method; assay type: ADME, organism-based; conditions: in vivo, 0.5 h; method in brief: as §1
[24] = Biodistribution in blood of BALB/c nu/nu mouse xenografted with human MDA-MB-231 cells at 7.4 kBq, iv using [125I] labeled compound measured after 60 mins by gamma counter method; assay type: ADME, organism-based; conditions: in vivo, 1 h; method in brief: as §1
[25] = Biodistribution in muscle of BALB/c nu/nu mouse xenografted with human MDA-MB-231 cells at 7.4 kBq, iv using [125I] labeled compound measured after 180 mins by gamma counter method; assay type: ADME, organism-based, Muscle tissue; conditions: in vivo, 3 h; method in brief: as §1
[26] = Biodistribution in stomach of BALB/c nu/nu mouse xenografted with human MDA-MB-231 cells at 7.4 kBq, iv using [125I] labeled compound measured after 180 mins by gamma counter method; assay type: ADME, organism-based; conditions: in vivo, 3 h; method in brief: as §1
[27] = Biodistribution in kidney of BALB/c nu/nu mouse xenografted with human MDA-MB-231 cells at 7.4 kBq, iv using [125I] labeled compound measured after 180 mins by gamma counter method; assay type: ADME, organism-based; conditions: in vivo, 3 h; method in brief: as §1
[28] = Biodistribution in intestine of BALB/c nu/nu mouse xenografted with human MDA-MB-231 cells at 7.4 kBq, iv using [125I] labeled compound measured after 180 mins by gamma counter method; assay type: ADME, organism-based; conditions: in vivo, 3 h; method in brief: as §1
[29] = Biodistribution in stomach of BALB/c nu/nu mouse xenografted with human MDA-MB-231 cells at 7.4 kBq, iv using [125I] labeled compound measured after 30 mins by gamma counter method; assay type: ADME, organism-based; conditions: in vivo, 0.5 h; method in brief: as §1
[30] = Biodistribution in brain of BALB/c nu/nu mouse xenografted with human MDA-MB-231 cells at 7.4 kBq, iv using [125I] labeled compound measured after 30 mins by gamma counter method; assay type: ADME, organism-based; conditions: in vivo, 0.5 h; method in brief: as §1
[31] = Biodistribution in liver of BALB/c nu/nu mouse xenografted with human MDA-MB-231 cells at 7.4 kBq, iv using [125I] labeled compound measured after 180 mins by gamma counter method; assay type: ADME, organism-based; conditions: in vivo, 3 h; method in brief: as §1
[32] = Biodistribution in pancreas of BALB/c nu/nu mouse xenografted with human MDA-MB-231 cells at 7.4 kBq, iv using [125I] labeled compound measured after 30 mins by gamma counter method; assay type: ADME, organism-based; conditions: in vivo, 0.5 h; method in brief: as §1
[33] = Biodistribution in pancreas of BALB/c nu/nu mouse xenografted with human MDA-MB-231 cells at 7.4 kBq, iv using [125I] labeled compound measured after 60 mins by gamma counter method; assay type: ADME, organism-based; conditions: in vivo, 1 h; method in brief: as §1
[34] = Biodistribution in muscle of BALB/c nu/nu mouse xenografted with human MDA-MB-231 cells at 7.4 kBq, iv using [125I] labeled compound measured after 60 mins by gamma counter method; assay type: ADME, organism-based, Muscle tissue; conditions: in vivo, 1 h; method in brief: as §1
[35] = Biodistribution in brain of BALB/c nu/nu mouse xenografted with human MDA-MB-231 cells at 7.4 kBq, iv using [125I] labeled compound measured after 180 mins by gamma counter method; assay type: ADME, organism-based; conditions: in vivo, 3 h; method in brief: as §1
[36] = Biodistribution in tumor of BALB/c nu/nu mouse xenografted with human MDA-MB-231 cells at 7.4 kBq, iv using [125I] labeled compound measured after 60 mins by gamma counter method; assay type: ADME, organism-based, Neoplasm; conditions: in vivo, 1 h; method in brief: as §1

Drug uptake [1]: 25.3 % ID/g | Drug uptake [2]: 10.1 % ID/g | Drug uptake [3]: 0.84 % ID/g | Drug uptake [4]: 1.1 % ID/g | Drug uptake [5]: 16.3 % ID/g | Drug uptake [6]: 5.33 % ID/g | Drug uptake [7]: 1.5 % ID/g | Drug uptake [8]: 0.51 % ID/g | Drug uptake [9]: 0.51 % ID/g | Drug uptake [10]: 0.06 % ID/g | Drug uptake [11]: 2.27 % ID/g | Drug uptake [12]: 0.42 % ID/g | Drug uptake [13]: 2.25 % ID/g | Drug uptake [14]: 0.71 % ID/g | Drug uptake [15]: 0.65 % ID/g | Drug uptake [16]: 1.36 % ID/g | Drug uptake [17]: 1.35 % ID/g | Drug uptake [18]: 0.53 % ID/g | Drug uptake [19]: 0.61 % ID/g | Drug uptake [20]: 10.01 % ID/g | Drug uptake [21]: 0.99 % ID/g | Drug uptake [22]: 1.43 % ID/g | Drug uptake [23]: 3.02 % ID/g | Drug uptake [24]: 0.72 % ID/g | Drug uptake [25]: 0.33 % ID/g | Drug uptake [26]: 6.21 % ID/g | Drug uptake [27]: 1.22 % ID/g | Drug uptake [28]: 21.5 % ID/g | Drug uptake [29]: 3.54 % ID/g | Drug uptake [30]: 0.07 % ID/g | Drug uptake [31]: 5.68 % ID/g | Drug uptake [32]: 2.22 % ID/g | Drug uptake [33]: 0.55 % ID/g | Drug uptake [34]: 0.29 % ID/g | Drug uptake [35]: 0.05 % ID/g | Drug uptake [36]: 0.63 % ID/g
SMILES: CCCN1CCC(C(=O)N(C)Cc2cc(Cl)cc(-c3cc(-c4cc(C(F)(F)F)ccc4[125I])c(C#N)c(=O)[nH]3)c2O)CC1
